In ChEMBL document CHEMBL2331121, “Design, synthesis, and pharmacological characterization of N- and O-substituted 5,6,7,8-tetrahydro-4H-isoxazolo[4,5-d]azepin-3-ol analogues: novel 5-HT(2A)/5-HT(2C) receptor agonists with pro-cognitive properties” (J Med Chem, 2013):
Active and inactive are the calls of the source. The rule behind the calls is not given here.

Legend:
[1] = target: T1, 5-hydroxytryptamine receptor 2A (Homo sapiens, UniProt P28223); assay: Agonist activity at human 5HT2A receptor expressed in HEK293 cells assessed as induction of intracellular calcium release measured for 90 secs by fluorescence assay; format: functional, cell-based; conditions: read-out: EC50
T1 sequence (P28223 whole entry): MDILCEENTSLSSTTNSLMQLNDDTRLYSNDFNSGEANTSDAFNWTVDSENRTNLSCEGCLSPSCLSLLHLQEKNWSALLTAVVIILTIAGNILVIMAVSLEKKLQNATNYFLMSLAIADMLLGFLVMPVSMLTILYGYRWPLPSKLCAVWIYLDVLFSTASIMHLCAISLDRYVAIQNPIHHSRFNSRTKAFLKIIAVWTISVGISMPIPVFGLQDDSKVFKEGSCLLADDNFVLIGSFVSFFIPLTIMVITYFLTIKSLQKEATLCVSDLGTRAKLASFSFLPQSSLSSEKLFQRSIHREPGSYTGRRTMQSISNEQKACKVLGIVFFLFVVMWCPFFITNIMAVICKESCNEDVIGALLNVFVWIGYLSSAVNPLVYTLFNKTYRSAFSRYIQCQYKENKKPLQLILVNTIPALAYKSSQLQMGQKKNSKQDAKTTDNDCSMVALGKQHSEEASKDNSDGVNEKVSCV

Mus musculus [2] = assay: Procognitive effect in C57Bl/6J mouse assessed as time spent in novel arm at 0.43 mg/kg, po administered 30 mins prior to acquisition trial measured after 24 hrs in presence of SB242084; format: functional
Summary of the method: (§1)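 Male C57Bl/6J mice aged 8 weeks, two-trial place recognition Y-maze. 3 min acquisition with two arms open; 24 h ITI; 3 min retention with all three arms open. Drug given po 30 min before acquisition, vehicle 10% HP-βCD. SB242084 2.1 mg/kg co-administered where stated; doses as free base. Readouts are % distance, arm entries and time in each arm. Familiar arms pooled; one-way ANOVA.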

[3] = target: T2, 5-hydroxytryptamine receptor 2C (Rattus norvegicus, UniProt P08909); assay: (§2) Displacement of [125I]-N-(p-I-Bn)-THAZ from 5HT2C receptor in rat cerebral cortex membrane after 1 hr by scintillation counting analysis; format: cell membranes
T2 sequence (P08909 whole entry): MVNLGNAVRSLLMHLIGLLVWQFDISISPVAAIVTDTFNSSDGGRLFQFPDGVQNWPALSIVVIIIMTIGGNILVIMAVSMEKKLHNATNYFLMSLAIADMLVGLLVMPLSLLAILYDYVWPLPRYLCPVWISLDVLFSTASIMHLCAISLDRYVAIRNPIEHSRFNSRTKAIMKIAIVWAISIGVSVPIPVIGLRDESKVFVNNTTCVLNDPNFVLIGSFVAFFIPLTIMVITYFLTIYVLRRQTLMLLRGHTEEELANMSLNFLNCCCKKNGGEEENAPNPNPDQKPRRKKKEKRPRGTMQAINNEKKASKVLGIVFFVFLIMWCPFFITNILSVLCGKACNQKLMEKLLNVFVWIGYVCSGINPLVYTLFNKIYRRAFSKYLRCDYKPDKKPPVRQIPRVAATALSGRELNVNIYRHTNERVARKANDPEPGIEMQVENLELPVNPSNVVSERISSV

[4] = target: T3, 5-hydroxytryptamine receptor 2C (Rattus norvegicus) (UniProt P08909); assay: as §2; format: cell membranes
T3 sequence (whole entry): T2 sequence (P08909 whole entry)

[5] = target: T3, 5-hydroxytryptamine receptor 2C (Rattus norvegicus); assay: Displacement of [125I]-N-(p-I-Bn)-THAZ from 5HT2C receptor in rat cerebellum membrane after 1 hr by scintillation counting analysis; format: cell membranes
Mus musculus [6] = assay: Procognitive effect in C57Bl/6J mouse assessed as number of familiar arm entry at 0.43 mg/kg, po administered 30 mins prior to acquisition trial measured after 24 hrs by Y-maze test; format: functional; summary of the method: as §1
[7] = target: T4, 5-hydroxytryptamine receptor 2C (Homo sapiens, UniProt P28335); assay: Agonist activity at human 5HT2C receptor expressed in HEK293 cells assessed as induction of intracellular calcium release measured for 90 secs by fluorescence assay; format: functional, cell-based; conditions: read-out: EC50
T4 sequence (P28335 whole entry): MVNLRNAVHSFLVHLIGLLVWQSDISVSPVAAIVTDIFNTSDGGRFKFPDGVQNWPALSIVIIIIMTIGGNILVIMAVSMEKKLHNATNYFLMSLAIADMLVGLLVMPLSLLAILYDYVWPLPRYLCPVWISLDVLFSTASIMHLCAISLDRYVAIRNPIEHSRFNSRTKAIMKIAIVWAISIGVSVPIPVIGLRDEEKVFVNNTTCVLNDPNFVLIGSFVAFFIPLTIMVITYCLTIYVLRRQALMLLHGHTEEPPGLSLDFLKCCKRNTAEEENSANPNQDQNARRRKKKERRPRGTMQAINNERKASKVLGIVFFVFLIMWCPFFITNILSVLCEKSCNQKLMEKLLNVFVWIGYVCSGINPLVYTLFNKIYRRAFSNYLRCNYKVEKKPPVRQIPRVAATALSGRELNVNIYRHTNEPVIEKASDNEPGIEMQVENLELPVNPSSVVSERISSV

[8] = target: T1, 5-hydroxytryptamine receptor 2A; assay: Agonist activity at human 5HT2A receptor expressed in HEK293 cells assessed as accumulation of IP1 incubated for 1 hr at 37 degC followed by 15 mins at RT by TR-FRET assay relative to 5HT; format: functional, cell-based
Summary of the method: (§3)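 Polyclonal HEK293 lines stably expressing human 5-HT2A (variant 1) or 5-HT2C (INI isoform), detached and suspended at 1 × 10⁷ cells/mL in HBSS with 20 mM HEPES, 1 mM CaCl₂, 1 mM MgCl₂, pH 7.4. Ligands in buffer with 40 mM LiCl. Incubated 1 h at 37 °C, then 15 min RT. IP1 read by HTRF 665/615 ratio. Triplicate, at least four times.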

Homo sapiens = species on record: Homo sapiens; assay: Selectivity ratio of EC50 for human 5HT2C receptor to EC50 for M1 muscarinic receptor (unknown origin) by FLIPR assay
[9] = target: T3, 5-hydroxytryptamine receptor 2C (Rattus norvegicus); assay: Displacement of [125I]-N-(p-I-Bn)-THAZ from 5HT2C receptor in Sprague-Dawley rat cortical membrane at 100 uM after 40 mins by autoradiography
[10] = target: T4, 5-hydroxytryptamine receptor 2C; assay: Displacement of [3H]mesulergine from human 5HT2C receptor expressed in tsA201 cell membranes after 1 hr by scintillation counting analysis
Mus musculus [11] = assay: Procognitive effect in C57Bl/6J mouse assessed as distance traveled in the familiar arm at 0.43 mg/kg, po administered 30 mins prior to acquisition trial measured after 24 hrs by Y-maze test (Rvb =31.5 +/- 2.9%); format: functional; summary of the method: as §1
[12] = target: T3, 5-hydroxytryptamine receptor 2C (Rattus norvegicus); assay: Displacement of [125I]-N-(p-I-Bn)-THAZ from 5HT2C receptor in Sprague-Dawley rat midbrain membrane at 100 uM after 40 mins by autoradiography; format: tissue-based
[13] = target: T1, 5-hydroxytryptamine receptor 2A; assay: biochemical; format: cell-based, tsA201; conditions: read-out: Ki
[14] = target: T4, 5-hydroxytryptamine receptor 2C; assay: Agonist activity at human 5HT2C receptor expressed in HEK293 cells assessed as accumulation of IP1 incubated for 1 hr at 37 degC followed by 15 mins at RT by TR-FRET assay; format: functional, cell-based
[15] = target: T1, 5-hydroxytryptamine receptor 2A; assay: Agonist activity at human 5HT2A receptor expressed in HEK293 cells assessed as accumulation of IP1 incubated for 1 hr at 37 degC followed by 15 mins at RT by TR-FRET assay; format: functional, cell-based
Mus musculus [16] = assay: Procognitive effect in C57Bl/6J mouse assessed as number of novel arm entries at 0.43 mg/kg, po administered 30 mins prior to acquisition trial measured after 24 hrs by Y-maze test; format: functional; summary of the method: as §1
Mus musculus [17] = assay: Procognitive effect in C57Bl/6J mouse assessed as distance traveled in the familiar arm at 0.43 mg/kg, po administered 30 mins prior to acquisition trial measured after 24 hrs in presence of SB242084 (reference value: 31.5 +/- 2.9%); format: functional; summary of the method: as §1
Mus musculus [18] = assay: Procognitive effect in C57BI/6J mouse assessed as time spent in familiar arm at 0.43 mg/kg, po administered 30 mins prior to acquisition trial measured after 24 hrs in presence of SB242084; format: functional; summary of the method: as §1
[19] = target: T5, 5-hydroxytryptamine receptor 2C (Homo sapiens) (UniProt P28335); assay: Agonist activity at human 5HT2C receptor expressed in HEK293 cells assessed as accumulation of IP1 incubated for 1 hr at 37 degC followed by 15 mins at RT by TR-FRET assay relative to 5HT; format: functional, cell-based; summary of the method: as §3
T5 sequence (whole entry): T4 sequence (P28335 whole entry)

## O=c1c2c(on1Cc1ccccc1)CCNCC2
[1]
  EC50: 550 nM
Mus musculus [2]
  Activity: 36.6%
[3]
  Ki: 724 nM
[4]
  Activity: Dose-dependent effect
[5]
  Activity: inactive
Mus musculus [6]
  Activity: 30.8%
[7]
  EC50: 420 nM
[8]
  Emax: 95%
Homo sapiens
  Ratio EC50: 20
[9]
  Activity: Active
[10]
  Ki: 2300 nM
Mus musculus [11]
  Activity: 29.8%
[12]
  Activity: Active
[13]
  Ki: 8800 nM
[14]
  EC50: 1700 nM
[15]
  EC50: 2400 nM
Mus musculus [16]
  Activity: 38.5%
Mus musculus [17]
  Activity: 32.6%
Mus musculus [18]
  Activity: 31.7%
[19]
  Emax: 92%
